Data taken from ChEMBL document CHEMBL1148625, “3-(1,1-dioxo-2H-(1,2,4)-benzothiadiazin-3-yl)-4-hydroxy-2(1H)-quinolinones, potent inhibitors of hepatitis C virus RNA-dependent RNA polymerase” (J Med Chem, 2006).
pIC50: −log10 of the molar value. One block for each compound: values may come before it.

Key:
[1] = Clearance in Sprague-Dawley rat at 0.8 mg/kg, iv or 5.8 mg/kg, po; type: ADME, organism-based; conditions: in vivo
In short: (§1)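 Single-dose pharmacokinetics in the named species, given iv and orally at the stated doses. Plasma Cmax, half-life, clearance, steady-state volume of distribution and oral bioavailability were reported as mean values.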

[2] = Clearance in Beagle dog at 0.8 mg/kg, iv or 1.8 mg/kg, po; type: ADME, organism-based, Canis lupus familiaris; conditions: in vivo
In short: (§2)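 Single-dose administration, given both intravenously and orally, to Sprague-Dawley rats, beagle dogs or cynomolgus monkeys. Plasma pharmacokinetic parameters are reported as means: Cmax in ng/mL, terminal half-life in min, clearance in mL/min/kg, steady-state volume of distribution in L/kg, and oral bioavailability F in %.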

[3] = Oral bioavailability in Sprague-Dawley rat at 0.8 mg/kg, iv or 5.8 mg/kg, po; type: ADME, organism-based; conditions: in vivo; in short: as §1
[4] = Oral bioavailability in Beagle dog at 0.8 mg/kg, iv or 1.8 mg/kg, po; type: ADME, organism-based, Canis lupus familiaris; conditions: in vivo; in short: as §2
[5] = Volume of distribution in Sprague-Dawley rat at 0.8 mg/kg, iv or 5.8 mg/kg, po; type: ADME, organism-based; conditions: in vivo, read-out: Vdss; in short: as §1
[6] = Volume of distribution in Beagle dog at 0.8 mg/kg, iv or 1.8 mg/kg, po; type: ADME, organism-based, Canis lupus familiaris; conditions: in vivo, read-out: Vdss; in short: as §2
[7] = Half life in Sprague-Dawley rat at 0.8 mg/kg, iv or 5.8 mg/kg, po; type: ADME, organism-based; conditions: in vivo; in short: as §1
[8] = Half life in Beagle dog at 0.8 mg/kg, iv or 1.8 mg/kg, po; type: ADME, organism-based, Canis lupus familiaris; conditions: in vivo; in short: as §2
[9] = target: RNA-directed RNA polymerase (Hepacivirus hominis) (UniProt O39930); experiment: Inhibition of HCV RNA replication in Huh7 cells; type: functional, cell-based; conditions: Huh-7
Sequence of RNA-directed RNA polymerase (Hepacivirus hominis) (O39930 1-591): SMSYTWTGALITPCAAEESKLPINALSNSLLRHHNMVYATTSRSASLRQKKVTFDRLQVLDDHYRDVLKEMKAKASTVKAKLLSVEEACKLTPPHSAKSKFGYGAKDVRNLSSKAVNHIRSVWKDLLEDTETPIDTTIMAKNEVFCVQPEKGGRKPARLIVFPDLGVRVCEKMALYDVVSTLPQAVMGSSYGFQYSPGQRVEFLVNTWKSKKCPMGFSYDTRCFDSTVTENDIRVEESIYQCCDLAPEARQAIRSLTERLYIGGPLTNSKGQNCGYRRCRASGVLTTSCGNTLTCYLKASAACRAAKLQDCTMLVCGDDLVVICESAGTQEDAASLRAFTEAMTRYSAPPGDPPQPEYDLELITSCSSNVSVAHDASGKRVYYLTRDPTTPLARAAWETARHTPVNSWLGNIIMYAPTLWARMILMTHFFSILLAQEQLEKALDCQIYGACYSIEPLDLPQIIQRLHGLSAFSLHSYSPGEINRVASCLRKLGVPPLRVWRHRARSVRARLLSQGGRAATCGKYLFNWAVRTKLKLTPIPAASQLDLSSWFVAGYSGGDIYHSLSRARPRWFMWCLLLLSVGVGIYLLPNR
In short: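 Huh-7 subgenomic replicon cells were seeded at 3 × 10³/well in DMEM with 10% FCS, 1% NEAA and 1 mg/mL G418, and allowed 4 h to attach. Eleven 2.5-fold DMSO dilutions were added (final 10,000 to 1.0 nM) and cells incubated 40 h. Neo RNA was measured by TaqMan RT-PCR, normalised to cyclophilin against DMSO controls; n = 8 wells per dilution.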

[10] = Cmax in Beagle dog at 0.8 mg/kg, iv or 1.8 mg/kg, po; type: ADME, organism-based, Canis lupus familiaris; conditions: in vivo; in short: as §2
[11] = target: RNA-directed RNA polymerase (Hepacivirus hominis, UniProt O39930); experiment: Inhibitory activity against HCV delta 21 NS5B RNA polymerase by SPA assay; design: species or system Hepatitis C virus subtype 1b
Sequence of RNA-directed RNA polymerase (O39930 whole entry): as the sequence (O39930 1-591) above

[12] = Cmax in Sprague-Dawley rat at 1.2 mg/kg, iv or 3.7 mg/kg, po; type: ADME, organism-based; conditions: in vivo; in short: as §2
[13] = Cmax in Beagle dog at 0.9 mg/kg, iv or 3.6 mg/kg, po; type: ADME, organism-based, Canis lupus familiaris; conditions: in vivo; in short: as §1
[14] = Cmax in cynomolgus monkey at 1.0 mg/kg, iv or 3.6 mg/kg, po; type: ADME, organism-based, Macaca fascicularis; conditions: in vivo; in short: as §1
[15] = Clearance in Sprague-Dawley rat at 1.2 mg/kg, iv or 3.7 mg/kg, po; type: ADME, organism-based; conditions: in vivo; in short: as §2
[16] = Clearance in Beagle dog at 0.9 mg/kg, iv or 3.6 mg/kg, po; type: ADME, organism-based, Canis lupus familiaris; conditions: in vivo; in short: as §1
[17] = Clearance in cynomolgus monkey at 1.0 mg/kg, iv or 3.6 mg/kg, po; type: ADME, organism-based, Macaca fascicularis; conditions: in vivo; in short: as §1
[18] = Oral bioavailability in Sprague-Dawley rat at 1.2 mg/kg, iv or 3.7 mg/kg, po; type: ADME, organism-based; conditions: in vivo; in short: as §2
[19] = Oral bioavailability in Beagle dog at 0.9 mg/kg, iv or 3.6 mg/kg, po; type: ADME, organism-based, Canis lupus familiaris; conditions: in vivo; in short: as §1
[20] = Oral bioavailability in cynomolgus monkey at 1.0 mg/kg, iv or 3.6 mg/kg, po; type: ADME, organism-based, Macaca fascicularis; conditions: in vivo; in short: as §1
[21] = Volume of distribution in Sprague-Dawley rat at 1.2 mg/kg, iv or 3.7 mg/kg, po; type: ADME, organism-based; conditions: in vivo, read-out: Vdss; in short: as §2
[22] = Volume of distribution in Beagle dog at 0.9 mg/kg, iv or 3.6 mg/kg, po; type: ADME, organism-based, Canis lupus familiaris; conditions: in vivo, read-out: Vdss; in short: as §1
[23] = Volume of distribution in cynomolgus monkey at 1.0 mg/kg, iv or 3.6 mg/kg, po; type: ADME, organism-based, Macaca fascicularis; conditions: in vivo, read-out: Vdss; in short: as §1
[24] = Half life in Sprague-Dawley rat at 1.2 mg/kg, iv or 3.7 mg/kg, po; type: ADME, organism-based; conditions: in vivo; in short: as §2
[25] = Half life in Beagle dog at 0.9 mg/kg, iv or 3.6 mg/kg, po; type: ADME, organism-based, Canis lupus familiaris; conditions: in vivo; in short: as §1
[26] = Half life in cynomolgus monkey at 1.0 mg/kg, iv or 3.6 mg/kg, po; type: ADME, organism-based, Macaca fascicularis; conditions: in vivo; in short: as §1

Compound: CC(C)CCn1c(=O)c(C2=NS(=O)(=O)c3ccccc3N2)c(O)c2ccccc21
- clearance [1]: 10.1 mL/min/kg
- clearance [2]: 0.5 mL/min/kg
- bioavailability [3]: 70%
- bioavailability [4]: 89%
- Vd [5]: 0.44 L/kg
- Vd [6]: 0.53 L/kg
- half-life [7]: 0.607 h
- half-life [8]: 14.3 h
- EC90 [9]: 1420 nM
- Cmax [10]: 2230 ng/mL

Compound: Cc1ccc2c(c1)c(O)c(C1=NS(=O)(=O)c3ccccc3N1)c(=O)n2CCC(C)C
- Cmax [12]: 1220 ng/mL
- Cmax [13]: 1960 ng/mL
- Cmax [14]: 2140 ng/mL
- clearance [15]: 1.65 mL/min/kg
- clearance [16]: 1.09 mL/min/kg
- clearance [17]: 5.32 mL/min/kg
- bioavailability [18]: 100%
- bioavailability [19]: > 50%
- bioavailability [20]: > 53%
- Vd [21]: 0.81 L/kg
- Vd [22]: 0.72 L/kg
- Vd [23]: 0.34 L/kg
- half-life [24]: 5.29 h
- half-life [25]: 9.06 h
- half-life [26]: 0.828 h
- pIC50 [11]: 7.33
- EC90 [9]: 831 nM

Compound: CCCCn1c(=O)c(-c2nc3ccccc3[nH]2)c(O)c2ccccc21
- pIC50 [11]: < 5.00

Compound: CC(C)CCn1c(=O)c(C2=Nc3ccccc3S(=O)(=O)N2)c(O)c2cc(O)ccc21
- pIC50 [11]: 6.70

Compound: O=c1[nH]c(-c2c(O)c3cc(F)ccc3n(CCC3CC3)c2=O)nc2ccccc12
- pIC50 [11]: < 5.00

Compound: CC(C)=CCn1c(=O)c(C2=Nc3ccccc3S(=O)(=O)N2)c(O)c2ccccc21
- pIC50 [11]: 6.54

Further compounds by rising pIC50 [11], results first:

- pIC50 [11]: 5.24
Compound: CC(C)CCn1c(=O)c(C2=Nc3ccccc3S(=O)(=O)N2)c(O)c2cc(NC(=O)CN(C)C)ccc21

- pIC50 [11]: 5.36
Compound: CC(C)CCn1c(=O)c(C2=NS(=O)(=O)c3ccccc3N2)c(O)c2cc(OCCCC#N)ccc21

- pIC50 [11]: 6.09
Compound: COCCn1c(=O)c(C2=Nc3ccccc3S(=O)(=O)N2)c(O)c2ccccc21

- pIC50 [11]: 6.26
Compound: CC(C)CCn1c(=O)c(C2=Nc3ccccc3S(=O)(=O)N2)c(O)c2ccc(F)cc21

- pIC50 [11]: 7.37
- EC90 [9]: 3830 nM
Compound: CC(C)CCn1c(=O)c(C2=NS(=O)(=O)c3ccccc3N2)c(O)c2cc(Cl)ccc21

- pIC50 [11]: 7.49
- EC90 [9]: 593 nM
Compound: Nc1ccc2c(c1)c(O)c(C1=NS(=O)(=O)c3ccccc3N1)c(=O)n2CCC1CC1

- pIC50 [11]: 7.62
Compound: CC(C)CCn1c(=O)c(C2=Nc3ccccc3S(=O)(=O)N2)c(O)c2cc(OCC(N)=O)ccc21

- pIC50 [11]: 7.70
Compound: CC(C)CCn1c(=O)c(C2=Nc3ccccc3S(=O)(=O)N2)c(O)c2cc(F)ccc21
